Converted amounts (≈) assume the structure as drawn. The source made the active and inactive calls. The calls are words filed in the database; no cut-off is given here.
Tests used:
HeLa = test: Cytotoxicity against human HeLa cells after 48 hrs by MTT assay; assay type: functional, cell-based
How it was run: (§1)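 Monolayers are cultured in DMEM with 5% fetal calf serum and 1% penicillin-streptomycin at 37 °C, 5% CO2 and 90% humidity. Exponentially growing cells (2 × 10^4 cells/well) are exposed to a range of compound concentrations for 48 h at 37 °C. Viability is read by colorimetric MTT reduction.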

Vero = test: Cytotoxicity against african green monkey Vero cells after 48 hrs by MTT assay; assay type: cell-based; conditions: Chlorocebus sabaeus; how it was run: as §1
HEp-2 = test: Cytotoxicity against human Hep2 cells after 48 hrs by MTT assay; assay type: functional, cell-based; conditions: HEp-2, 48 h; how it was run: as §1
Bacillus pumilus [1] = test: Antibacterial activity against Bacillus pumilus CECT 29 by broth microdilution method; assay type: functional
How it was run: (§2)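 Compounds are dissolved in DMSO. The minimal inhibitory concentration is estimated by broth microdilution.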

Bacillus cereus [2] = test: Antibacterial activity against Bacillus cereus CECT 496 by broth microdilution method; assay type: functional; how it was run: as §2
Bacillus subtilis [3] = test: Antibacterial activity against Bacillus subtilis CECT 39 by broth microdilution method; assay type: functional; how it was run: as §2
Escherichia coli = test: Antibacterial activity against Escherichia coli CECT 99 up to 40 ug/mL by broth microdilution method; assay type: functional, organism-based; how it was run: as §2
Proteus mirabilis = test: Antibacterial activity against Proteus mirabilis CECT170 up to 40 ug/mL by broth microdilution method; assay type: functional, organism-based; how it was run: as §2
Salmonella = test: Antibacterial activity against Salmonella sp. CECT 456 up to 40 ug/mL by broth microdilution method; assay type: functional, organism-based; how it was run: as §2
Priestia megaterium = test: Antibacterial activity against Bacillus megaterium CECT 44 up to 40 ug/mL by broth microdilution method; assay type: functional, organism-based; how it was run: as §2
Staphylococcus aureus = test: Antibacterial activity against Staphylococcus aureus ATCC 6538 up to 40 ug/mL by broth microdilution method; assay type: functional, organism-based; how it was run: as §2
Candida albicans = test: Antifungal activity against Candida albicans UBC1 up to 40 ug/mL by broth microdilution method; assay type: functional, organism-based
How it was run: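 The yeast is grown on Sabouraud agar at 37 °C. Compounds are dissolved in DMSO, and the minimal inhibitory concentration is estimated by broth microdilution.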

Bacillus cereus [4] = test: Antibacterial activity against Bacillus cereus CECT 496 up to 40 ug/mL by broth microdilution method; assay type: functional, organism-based; how it was run: as §2
[5] = test system: Staphylococcus epidermidis; test: Antibacterial activity against Staphylococcus epidermidis CECT 232 up to 40 ug/mL by broth microdilution method; assay type: functional, organism-based; how it was run: as §2
Bacillus pumilus [6] = test: Antibacterial activity against Bacillus pumilus CECT 29 up to 40 ug/mL by broth microdilution method; assay type: functional, organism-based; how it was run: as §2
Enterococcus faecalis = test: Antibacterial activity against Enterococcus faecalis CECT 795 up to 40 ug/mL by broth microdilution method; assay type: functional, organism-based; how it was run: as §2
[7] = test system: Mycolicibacterium smegmatis; test: Antibacterial activity against Mycobacterium smegmatis CECT 3032 up to 40 ug/mL by broth microdilution method; assay type: functional, organism-based; how it was run: as §2
Pseudomonas aeruginosa = test: Antibacterial activity against Pseudomonas aeruginosa AK 958 up to 40 ug/mL by broth microdilution method; assay type: functional, organism-based; how it was run: as §2
Bacillus subtilis [8] = test: Antibacterial activity against Bacillus subtilis CECT 39 up to 40 ug/mL by broth microdilution method; assay type: functional, organism-based; how it was run: as §2
[9] = test system: Staphylococcus saprophyticus; test: Antibacterial activity against Staphylococcus saprophyticus CECT 235 up to 40 ug/mL by broth microdilution method; assay type: functional, organism-based; how it was run: as §2

Compound	IC50 (HeLa) [µg/mL]	IC50 (Vero) [µg/mL]	IC50 (HEp-2) [µg/mL]	MIC (Bacillus pumilus [1]) [µg/mL]	MIC (Bacillus cereus [2]) [µg/mL]	MIC (Bacillus subtilis [3]) [µg/mL]	Activity (Escherichia coli)	Activity (Proteus mirabilis)	Activity (Salmonella)	Activity (Priestia megaterium)	Activity (Staphylococcus aureus)	Activity (Candida albicans)	Activity (Bacillus cereus [4])	Activity [5]	Activity (Bacillus pumilus [6])	Activity (Enterococcus faecalis)	Activity [7]	Activity (Pseudomonas aeruginosa)	Activity (Bacillus subtilis [8])	Activity [9]
C=C(C)[C@@H]1CC[C@]2(C(=O)O)CC[C@]3(C)[C@@H](CC[C@@H]4[C@@]5(C)CCC(=O)C(C)(C)[C@@H]5[C@H](O)C[C@]43C)[C@@H]12	> 10	> 10	> 10	20 (≈ 42.5 µM)	25 (≈ 53.1 µM)	35 (≈ 74.4 µM)	–	–	–	–	–	–	–	–	–	–	–	–	–	–
C=C(C)[C@@H]1CC[C@]2(C)CC[C@]3(C)[C@@H](CC[C@@H]4[C@@]5(C)[C@H](O)CC(=O)C(C)(C)[C@@H]5CC[C@]43C)[C@@H]12 [GLOCHIDONOL]	< 10	< 10	< 10	–	–	–	inactive	inactive	inactive	inactive	inactive	inactive	inactive	inactive	inactive	inactive	inactive	inactive	inactive	inactive

Reference: ChEMBL document CHEMBL1158804, “Lupane triterpenoids from Maytenus species” (J Nat Prod, 2005)
